Measurements as given in publication PMC5483893 (Journal of Medicinal Chemistry, 2017).

Key:
[1] = test system: COX-derived PGD2 and PGE2 in RBL-1 cells; type: cell-based, rat
[2] = test system: acetylated α-tubulin (AcTub) in QBI-293 cells; assay: Acetyl-tubulin assay; type: cell-based
Procedure, shortened: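 QBI-293 cells kept at 37 °C, 5% CO₂, trypsinised and plated at 6 × 10⁵ cells/well, then exposed overnight-later to vehicle (DMSO) or test compound for 4 h. Lysis in RIPA with protease inhibitors, 1 mM PMSF and 1 μM TSA; 100000g spin, 30 min, 4 °C. BCA protein, then AcTub ELISA. Fold-change versus vehicle, at least triplicate, two-tailed unpaired t test.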

[3] = test system: total α-tubulin in QBI-293 cells; assay: Total α-tubulin ELISA; type: cell-based; conditions: at doses typically required to induce an elevation in AcTub
Procedure, shortened: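 QBI-293 cells were plated at 6 × 10⁵ cells/well, grown overnight at 37 °C and 5% CO₂, then given fresh medium with vehicle (DMSO) or 1 and 10 μM test compound for 4 h. Lysis was in RIPA with protease inhibitors, 1 mM PMSF and 1 μM TSA, followed by 100000g for 30 min at 4 °C. Supernatant was BCA-normalized and α-tubulin measured by ELISA as fold-change versus vehicle. Samples were run at least in triplicate; significance was by two-tailed unpaired t test.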

Compound: COc1ccc(-c2cncn2-c2ccc(Cl)cc2)cc1 [Compound 51, 1-(4-Chlorophenyl)-5-(4-methoxyphenyl)-1H-imidazole]
- inhibition of the combined PGD2/PGE2 synthesis ([1]; RBL-1 cell assay, tested at 10 μM): near complete inhibition
- MT activity (AcTub increase), inactive compounds ([2]; QBI-293 cells, 1 and 10 μM): essentially devoid of MT activity

Compound: Cc1nc(Cl)c(-c2c(F)ccc(F)c2F)n1-c1ccc(Cl)c(F)c1 [Compound 71, 4-Chloro-1-(4-chloro-3-fluorophenyl)-2-methyl-5-(2,3,6-trifluorophenyl)-1H-imidazole]
- shape of concentration–response in the AcTub assay ([2]; comparison of 1 and 10 μM): bell-shaped concentration–response relationship
- effect on total α-tubulin levels [3]: cause a significant reduction in total α-tubulin levels

Compound: Fc1cccc(F)c1-c1c(Cl)nc(Cl)n1-c1ccccc1Cl [Compound 104, 2,4-Dichloro-1-(2-chlorophenyl)-5-(2,6-difluorophenyl)-1H-imidazole]
- inhibition in the PGD2/PGE2 assay ([1]; RBL-1 cells): > 50%
- elevation in AcTub without decrease of α-tubulin ([2]; 1 or 10 μM): produce an elevation in AcTub at 1 or 10 μM without decreasing α-tubulin level
